Assay results as given in ChEMBL document CHEMBL4400543, “Identification and Characterization of AES-135, a Hydroxamic Acid-Based HDAC Inhibitor That Prolongs Survival in an Orthotopic Mouse Model of Pancreatic Cancer” (J Med Chem, 2019).
Active and inactive are the calls of the source.

How the values were obtained:
Histone deacetylase 3 = Histone deacetylase 3 (Homo sapiens, UniProt O15379); assay: Inhibition of recombinant human HDAC3 expressed in SF9 baculoviral system at 10 uM using FAM-labeled acetylated peptide as substrate by EMSA relative to control
Sequence of Histone deacetylase 3 (O15379 whole entry): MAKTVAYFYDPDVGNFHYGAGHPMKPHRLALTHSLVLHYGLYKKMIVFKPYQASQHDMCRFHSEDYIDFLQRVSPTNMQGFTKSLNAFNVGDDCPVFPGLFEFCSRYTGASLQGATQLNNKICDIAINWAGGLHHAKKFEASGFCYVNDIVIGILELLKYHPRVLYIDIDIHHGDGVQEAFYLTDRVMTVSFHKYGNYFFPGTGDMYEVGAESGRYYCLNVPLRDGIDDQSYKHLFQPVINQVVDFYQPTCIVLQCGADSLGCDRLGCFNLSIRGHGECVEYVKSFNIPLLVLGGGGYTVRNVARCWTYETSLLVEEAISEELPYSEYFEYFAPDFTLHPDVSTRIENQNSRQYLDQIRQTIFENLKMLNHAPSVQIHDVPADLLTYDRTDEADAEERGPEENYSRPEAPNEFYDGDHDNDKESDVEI
Method in brief: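 Single-point screen at 10 μM compound, using full-length recombinant human enzyme expressed in Sf9 cells. Buffer was HEPES pH 7.5 with KCl, BSA and Triton X-100, and 1% DMSO. Final enzyme was 0.5 nM for HDAC3, 60 nM for HDAC6 and 5.0 nM for HDAC8, with 1 μM FAM-acetylated peptide. Percent inhibition was derived from the product sum ratio relative to DMSO-only (0%) and no-enzyme (100%) controls.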

MOLM-13 = assay: Cytotoxicity against human MOLM13 cells at 50 uM after 72 hrs by CellTiter-Blue assay; format: functional, cell-based
Method in brief: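 Cells in 10% FBS medium, 10 000 cells/well, treated 24 h after plating. Twofold dilution series from a 50.0 μM top dose to 0.097656 μM, in triplicate, 0.5% DMSO vehicle. 72 h at 37 °C, 5% CO2. CellTiter-Blue for 1–4 h, fluorescence 560/590 nm. IC50 by nonlinear regression.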

MDA-MB-231 = assay: Cytotoxicity against human MDA-MB-231 cells after 72 hrs by CellTiter-Blue assay; format: functional, cell-based; conditions: MDA-MB-231, 72 h
Method in brief: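 MDA-MB-231 cells in DMEM with 10% FBS, 10 000 cells/well, treated after 24 h. Twofold dilutions from 50.0 μM, in triplicate, 0.5% DMSO vehicle. 72 h at 37 °C. CellTiter-Blue fluorescence read at 560/590 nm. IC50 by nonlinear regression.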

[1] = target: Signal transducer and activator of transcription 3 (Homo sapiens) (UniProt P40763); assay: Inhibition of STAT3 phosphorylation at Y705 residue in human MDA-MB-231 cells up to 30 uM after 5 hrs by Western blot method; format: cell-based
Sequence of Signal transducer and activator of transcription 3 (Homo sapiens) (P40763 whole entry): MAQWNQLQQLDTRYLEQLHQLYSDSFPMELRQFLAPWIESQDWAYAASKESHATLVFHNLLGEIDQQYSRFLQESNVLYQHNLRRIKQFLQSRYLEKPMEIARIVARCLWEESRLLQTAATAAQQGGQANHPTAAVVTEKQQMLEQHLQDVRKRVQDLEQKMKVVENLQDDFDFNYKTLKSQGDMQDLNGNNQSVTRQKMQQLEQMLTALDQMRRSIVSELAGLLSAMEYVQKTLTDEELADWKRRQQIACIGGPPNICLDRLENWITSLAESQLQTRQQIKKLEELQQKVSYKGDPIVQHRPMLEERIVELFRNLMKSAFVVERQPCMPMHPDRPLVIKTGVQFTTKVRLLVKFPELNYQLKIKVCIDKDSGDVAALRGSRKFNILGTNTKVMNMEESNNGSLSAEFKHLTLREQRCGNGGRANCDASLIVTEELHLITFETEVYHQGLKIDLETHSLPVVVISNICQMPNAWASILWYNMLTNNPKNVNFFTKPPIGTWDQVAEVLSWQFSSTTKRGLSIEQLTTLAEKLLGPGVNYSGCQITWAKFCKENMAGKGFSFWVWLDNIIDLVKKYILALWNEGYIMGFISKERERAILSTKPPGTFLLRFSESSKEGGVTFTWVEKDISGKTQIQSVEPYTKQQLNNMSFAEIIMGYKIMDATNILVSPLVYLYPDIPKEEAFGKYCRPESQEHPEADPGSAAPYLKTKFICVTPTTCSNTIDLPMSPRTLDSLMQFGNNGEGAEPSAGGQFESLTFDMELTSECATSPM
Method in brief: (§1)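 Run on 4–15% SDS-PAGE and transferred to PVDF. Primary antibodies 1:1000 overnight at 4 °C, HRP or fluorescent secondary 1:5000, ECL detection, β-actin loading control.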

[2] = target: Signal transducer and activator of transcription 5B (Homo sapiens) (UniProt P51692); assay: Inhibition of STAT5b phosphorylation at Y694 in human MV4-11 cells at 10 uM after 5 hrs by Western blot method; format: cell-based; method in brief: as §1
Sequence of Signal transducer and activator of transcription 5B (Homo sapiens) (P51692 whole entry): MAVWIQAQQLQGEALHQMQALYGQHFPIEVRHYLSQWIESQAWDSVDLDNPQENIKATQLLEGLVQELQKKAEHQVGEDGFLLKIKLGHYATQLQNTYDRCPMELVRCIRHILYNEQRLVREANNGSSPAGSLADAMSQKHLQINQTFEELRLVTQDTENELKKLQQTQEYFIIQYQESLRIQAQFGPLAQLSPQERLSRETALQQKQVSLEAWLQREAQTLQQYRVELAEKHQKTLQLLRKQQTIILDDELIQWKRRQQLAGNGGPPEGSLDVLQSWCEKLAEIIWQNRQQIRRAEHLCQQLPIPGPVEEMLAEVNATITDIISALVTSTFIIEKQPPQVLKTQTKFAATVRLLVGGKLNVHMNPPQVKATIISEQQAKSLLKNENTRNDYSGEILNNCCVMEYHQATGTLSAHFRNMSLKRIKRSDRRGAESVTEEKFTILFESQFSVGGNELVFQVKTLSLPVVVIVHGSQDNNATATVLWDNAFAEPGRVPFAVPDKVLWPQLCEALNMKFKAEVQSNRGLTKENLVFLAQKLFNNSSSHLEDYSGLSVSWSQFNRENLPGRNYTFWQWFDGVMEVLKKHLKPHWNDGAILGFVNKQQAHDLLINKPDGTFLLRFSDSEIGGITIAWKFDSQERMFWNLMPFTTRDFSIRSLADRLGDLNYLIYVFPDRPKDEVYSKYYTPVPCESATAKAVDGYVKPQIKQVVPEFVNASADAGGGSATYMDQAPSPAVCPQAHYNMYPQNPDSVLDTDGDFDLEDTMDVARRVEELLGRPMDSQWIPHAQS

[3] = Intrinsic clearance in ICR/CD1 mouse hepatocytes assessed per million cells at 1 uM up to 120 mins by LC-MS/MS analysis; format: ADME, cell-based, Hepatocyte; conditions: 2 h
[4] = Apparent permeability across basolateral to apical side in human Caco2 cells at 5 uM by LC-MS/MS analysis; format: ADME, cell-based; conditions: caco-2, 5 µM
Method in brief: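 Caco-2 monolayer permeability run in duplicate. Monolayer integrity checked by TEER and Lucifer Yellow fluorescence (ex 485/em 530 nm). Papp measured apical-to-basolateral and basolateral-to-apical by LC-ESI-MS/MS with internal standards. Digoxin, prazosin and propranolol as controls.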

[5] = Drug uptake in NSG mouse serum at 20 mg/kg, ip administered as single dose and measured at 0.5 hrs by HPLC-MS/MS analysis; format: ADME, organism-based; conditions: read-out: Drug uptake
Method in brief: (§2)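 NSG mice given a single 20 mg/kg IP dose in Cremophor EL/EtOH (1:1, 4% final volume)/sterile saline. Tail-vein blood at 0.5, 1, 2, 4, 8 and 24 h, n = 2. Drug quantified in serum/plasma. Half-life and clearance calculated assuming 100% bioavailability.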

[6] = Drug uptake in NSG mouse serum at 10 mg/kg, ip administered daily for 5 days by HPLC-MS/MS analysis; format: ADME, organism-based; conditions: read-out: Drug uptake
Method in brief: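 NSG mice dosed IP once daily for 5 days at 10 or 40 mg/kg, n = 6. Blood collected 5 h after the final injection for serum drug concentration, reported ± SD.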

Pa03C = assay: Cytotoxicity against human Pa03C cells assessed as reduction in tumor spheroid intensity after 72 hrs by Alamar Blue assay; format: functional, cell-based
Method in brief: (§3)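 3D spheroids of patient-derived PDAC cells (tomato red) alone or with CAF19 cells, plus CAF cultures. Imaging read-outs: area is the μ2 of objects above a tomato red intensity threshold; intensity is summed red or green pixel fluorescence after background removal. n = 3–5.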

Panc1005 = assay: Cytotoxicity against human Panc 10.05 cells assessed as reduction in tumor spheroid area after 72 hrs in presence of human CAF19 cells by Alamar Blue assay; format: functional, cell-based; conditions: Panc1005, 72 h; method in brief: as §3
[7] = Half life in NSG mouse at 20 mg/kg, ip administered as single dose by HPLC-MS/MS analysis; format: ADME, organism-based; conditions: in vivo; method in brief: as §2
Mus musculus = assay: Antitumor activity against mouse KPC cells allografted in […] C57BI/6 mouse assessed as mean survival time at 50 mg/kg, ip administered daily for 5 days per week for 1 month starting on day 7 post implantation (reference value: 29.5 days); format: functional, organism-based

In the case of `CC(C)(C)c1ccc(CN(C(=O)CN(Cc2c(F)c(F)c(F)c(F)c2F)S(=O)(=O)c2ccc(F)cc2)c2ccc(C(=O)NO)cc2)cc1`, the inhibition (Histone deacetylase 3) is reported as 98%, the Activity (MOLM-13) is reported as “Active” and the IC50 (MDA-MB-231) is reported as 2720 nM. For the same compound, the inhibition [1] was “inactive”, the inhibition [2] was “inactive” and the CLH [3] was 36 µL/min. For the same compound, the Papp [4] was 1.02 ×10⁻⁶ cm/s, the concentration at 0.5 h [5] was 7450 ng/mL and the concentration at 120 h [6] was 470 nM. It also gave an IC50 (Pa03C) of 1330 nM, an IC50 (Panc1005) of 940 nM and a half-life [7] of 5 h. The Activity (Mus musculus) was “inactive”.
